rRNA inh HTS = inhibits bacterial ribosomal RNA function over humanized ribosomes; hit rate 1.6% among 350,000; GFP signal change (wild-type ribosome), % (concentration not given with the values); E. coli WT GFP vs humanized-ribosome RFP mutants, fluorescence, 24 h; hits give low values; DMSO median 0, no signal -100;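 active = significant combined selectivity score with lowered wild-type GFP, culture density cut under 30%, mutant RFP and density less affected; inactive = any of these conditions unmet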
EWS-Fli inh = inhibitors of EWS/Fli oncoprotein transcriptional activity; A673 NR0B1-luciferase reporter, viability-normalised; inhibition, % at 12.6 µM; hit rate 0.67% among 350,000;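 active = mean inhibition of at least 50% after viability correction, with every replicate also passing that limit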;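 also: firefly luciferase signal divided by Alamar Blue viability fluorescence both relative to DMSO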
E-selectin induc = E-selectin induction on HUVECs; P16581; HUVEC E-selectin immunofluorescence imaging; normalized: neutral wells 0, TNF-alpha wells 100; activation, % at 7.58 µM; hit rate 0.37% among 260,000; AID 686992;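 active = mean E-selectin-positive cell signal at least 10% of the positive control, reached in at least 60% of replicates, without over 20% cell loss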
Target sequence (P16581 whole entry, looked up): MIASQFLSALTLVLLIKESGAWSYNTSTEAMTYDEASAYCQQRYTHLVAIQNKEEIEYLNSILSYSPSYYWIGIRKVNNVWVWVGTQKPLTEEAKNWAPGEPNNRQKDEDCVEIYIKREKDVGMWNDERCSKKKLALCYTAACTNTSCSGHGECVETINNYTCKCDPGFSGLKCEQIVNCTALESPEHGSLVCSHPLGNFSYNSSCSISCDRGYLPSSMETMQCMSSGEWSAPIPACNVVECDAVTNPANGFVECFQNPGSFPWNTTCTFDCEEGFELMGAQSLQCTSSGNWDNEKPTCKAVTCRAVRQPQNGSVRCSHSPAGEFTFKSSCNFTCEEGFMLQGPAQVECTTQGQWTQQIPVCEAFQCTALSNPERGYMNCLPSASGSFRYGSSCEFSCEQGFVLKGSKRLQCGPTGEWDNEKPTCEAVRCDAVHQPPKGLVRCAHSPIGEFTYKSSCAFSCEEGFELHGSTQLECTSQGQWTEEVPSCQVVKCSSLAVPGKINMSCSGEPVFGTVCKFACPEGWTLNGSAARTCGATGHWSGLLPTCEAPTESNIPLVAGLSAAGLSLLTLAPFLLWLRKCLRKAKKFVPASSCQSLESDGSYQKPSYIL
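System: HUVEC / Compound: single concentration / Signal: immunofluorescence imaging / Read-out: percent E-selectin-positive cells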
LGR2 antag = inhibitors of bursicon-induced Drosophila LGR2 receptor cAMP signaling; inhibition, % at 9.99 µM; AID 720647; HEK293 LGR2, CRE-luciferase, bursicon-stimulated, 4 h; hit rate 0.35% among 380,000;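 active = drop in luminescence signal, shown as inhibition above about 50% in the replicate tests, limit read from the data, passing the limit was not always enough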;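 also: agonist challenge used bursicon conditioned medium at about half maximal strength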
Numbers without * were called inactive; ? = inconclusive; · = no result shown. Hits are enriched below; roughly 2.4% of the tested compounds scored in any of these assays.

SMILES	rRNA inh HTS	EWS-Fli inh	E-selectin induc	LGR2 antag
C[C@H](NC(=O)C[C@@H]1CC[C@@H](NC(=O)C2CC2)[C@H](CO)O1)c1ccccc1	2	2	0	-1
c1ccc(C[C@H]2CNCCN2CCc2cccc3ccccc23)cc1	-16	14	0	-10
COc1ccc(-c2cc3c(nn2)-c2ccccc2C3=O)cc1	6	40	·	94*
O=C1Nc2ccccc2/C1=C/c1ccccc1F	-29*	-12	0	-9
COc1cccc(CNC(=O)CN2C(=O)COc3ccc(S(=O)(=O)N4CCCCCC4)cc32)c1	-18	-9	43*	4
Cc1ccc2[nH]c3c(NCc4ccccc4)ncnc3c2c1	-52	0	0	-15
CCCCCCCNC(=O)C1(CC2CC(c3cccc(Br)c3)=NO2)CCN(C(=O)CCCCCBr)CC1 (stereo unspecified)	-20*	11	0	11
Nc1nc(Nc2ccccc2)nc(NCc2ccco2)c1[N+](=O)[O-]	·	·	·	13
O=C(CN1CCOCC1)NCC[C@H]1CC[C@H](NC(=O)c2ccc3c(c2)OCO3)[C@H](CO)O1	0	-2	0	-11
C[C@H]1CN([C@@H](C)CO)C(=O)c2cccc(NC(=O)C3CCOCC3)c2O[C@H]1CN(C)Cc1ccc(Oc2ccccc2)cc1	-5	6	?	1
Cn1nccc1NC(=O)Nc1ccc(Cl)cc1	-35*	-4	1	-14
O=C(CCc1nc2ccccc2s1)OCC(=O)c1ccccc1	-20*	-8	1	-7
C[C@H]1CN([C@@H](C)CO)C(=O)c2c(c3ccccc3n2C)-c2ccccc2CO[C@H]1CN(C)Cc1ccncc1	-19	11	0	-8
NC1=NC(=O)C(=Cc2ccccc2)S1	7	-1	0	-9
Cc1cccc(NC(=O)c2c([N+](=O)[O-])c(C(C)(C)C)nn2C)c1	13	-10	·	-3
COc1ccc([C@H]2C[C@H](O)[C@@H](n3cc(-c4ccc(F)cc4)nn3)CN2Cc2cccs2)cc1	3	56*	-2	17
C[C@H](CO)N1C[C@H](C)[C@@H](CN(C)C(=O)C2CCCCC2)Oc2ncc(/C=C/c3ccccc3)cc2C1=O	-7	0	1	-5
CCOC(=O)c1c(-c2ccc(OC)cc2)csc1/N=C/C1C(=O)CCCC1=O	-15	-1	278*	-19
O=C(C[C@H]1C[C@H]2c3cc(NC(=O)c4ccc5c(c4)OCO5)ccc3O[C@H]2[C@@H](CO)O1)NCc1cc(F)ccc1F	-4	-12	0	-2
Cc1[nH]n(-c2ccccc2)c(=O)c1C(=O)c1ccccc1	-29	-15	0	-12
NC1=NC(=O)/C(=C/c2cccc(F)c2)S1	8	-4	54*	1
O=C(c1cnn(C(=O)c2ccco2)c1)c1cc(Cl)cc(Cl)c1O	-25*	-2	-1	-5
O=C(/C=C/c1ccc(S(=O)(=O)NCc2ccco2)cc1)NCc1ccccc1Cl	-27*	2	·	8
CC(C)CC#Cc1ccc([C@@H]2[C@H](CO)N3CCCCN(S(=O)(=O)c4ccc(F)cc4)C[C@@H]23)cc1	-19*	25	0	-1
O=C(C[C@@H]1CC[C@@H](NC(=O)C2CCC2)[C@H](CO)O1)NC1CCCCC1	-1	-1	0	11
SMILES	rRNA inh HTS	EWS-Fli inh	E-selectin induc	LGR2 antag
C[C@@H]1CN([C@@H](C)CO)C(=O)c2cc(NC(=O)Cc3ccccc3)ccc2O[C@@H](C)CCCCO[C@@H]1CN(C)C(=O)CCCN(C)C	6	7	·	-5
O=[N+]([O-])c1ccc(Sc2nc3ccccc3o2)c([N+](=O)[O-])c1	-32	63*	·	97*
CO[C@H]1CN(C)C(=O)c2cc(NC(=O)Nc3ccccc3F)ccc2OC[C@@H](C)N(C(C)=O)C[C@@H]1C	1	2	0	-6
Cc1ccc(S(=O)(=O)Nc2cccc3c2O[C@H](CN(C)S(=O)(=O)c2ccc(C)cc2)[C@H](C)CN([C@@H](C)CO)C3=O)cc1	1	10	0	-36
CCCCNC(=S)NCC(c1ccccc1)c1c[nH]c2ccccc12 (stereo unspecified)	-49*	4	0	-7
O=C(CSc1cccc2cccnc12)N/N=C/c1ccc(O)cc1	-14*	-114	·	-14
O=C(NN=Cc1cccc2ccccc12)C1CC1	-16	-38	0	-23
CCOc1ccc(NC(=O)/C=C/c2ccccc2)c([N+](=O)[O-])c1	19	-9	1	-74
CCCCN(C(=O)Nc1ccc(Cl)cc1)C1CCN(C(C)=O)CC1	·	·	·	12
CCCCc1c(O)nc(SCC(=O)c2ccccc2)n(-c2ccccc2C)c1=O	-32*	9	0	-4
C[C@H]1CCCCO[C@H](CN(C)C(=O)CCC(F)(F)F)[C@@H](C)CN([C@@H](C)CO)C(=O)c2cc(NC(=O)c3ccccc3)ccc2O1	-3	2	1	17
C[C@H](CO)N1C[C@H](C)[C@H](CN(C)Cc2ccc(C(F)(F)F)cc2)Oc2ccc(NC(=O)Cc3cn(C)c4ccccc34)cc2CC1=O	0	9	228*	14
COC(=O)c1ccc(Cl)c(NC(=O)c2cccc([N+](=O)[O-])c2C)c1	-1	6	·	-2
CCCCCNc1nc2sc3c(c2c(=O)n1-c1cccc(Cl)c1)CCN(C)C3	-23	12	42*	-1
O=C(C[C@H]1C[C@@H]2c3cc(NC(=O)Nc4ccc(F)cc4)ccc3O[C@@H]2[C@@H](CO)O1)NC1CCCC1	-6	·	·	·
Cc1cc(C)c2nc(Cl)c(CN(Cc3ccco3)C(=O)Nc3ccccc3C)cc2c1	-12	56*	·	-11
CCOC(=O)CC1(c2ccc(OC)c(OC)c2)C(=O)c2ccccc2C1=O	-27*	-1	1	-8
O=C(NC1CCCCCC1)c1cc2ccccc2oc1=O	-24*	29	0	17
CC(C)NC(=O)N(C)C[C@@H]1Oc2ccccc2C(=O)N(C)C[C@H]1C	0	·	·	·
